From ChEMBL document CHEMBL2346496, “Discovery of new benzothiazole-based inhibitors of breakpoint cluster region-Abelson kinase including the T315I mutant” (J Med Chem, 2013)
≈ marks a conversion by molar mass, not a printed value. Blank lines part the entries; values can stand above or below the molecule they belong to.

Assays:
cells [1] = conditions: Mus musculus, BaF3, 48 h
cells [2] = conditions: Mus musculus, BaF3, 48 h; remark: listed apart in the source
BaF3 = assay: Cytotoxicity against mouse BA/F3 cells transfected with Bcr-Abl T315I mutant after 48 hrs by XTT assay
cells [3] = conditions: Mus musculus, BaF3, 48 h; remark: listed apart in the source
K562 = assay: cells; conditions: Homo sapiens
[4] = Stability of the compound at 37 degC at pH 6.7 after 24 hrs by UPLC method; type: physicochemical; conditions: buffer, read-out: Stability
Procedure, shortened: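 Stability followed by UPLC over 24 h at 37 °C, pH 6.7.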

[5] = Aqueous solubility of the compound at pH 6.7; type: physicochemical
[6] = target: Tyrosine-protein kinase ABL1 (Homo sapiens, UniProt P00519, T315I); assay: Inhibition of breakpoint cluster region-Abelson tyrosine kinase T315I mutant (unknown origin) using [gamma-33P]ATP as substrate by radiometric kinase assay
[7] = target: Dual specificity mitogen-activated protein kinase kinase 2 (Homo sapiens) (UniProt P36507); assay: Inhibition of MEK2 (unknown origin) at 1 uM relative to control; values are per cent of control
[8] = target: Phosphatidylinositol 4,5-bisphosphate 3-kinase catalytic subunit alpha isoform (Homo sapiens) (UniProt P42336); assay: Inhibition of PI3KCA (unknown origin) at 1 uM relative to control; values are per cent of control
[9] = target: Fibroblast growth factor receptor 2 (Homo sapiens) (UniProt P21802); assay: Inhibition of FGFR2 (unknown origin) at 1 uM relative to control; values are per cent of control
[10] = target: Vascular endothelial growth factor receptor 2 (Homo sapiens) (UniProt P35968); assay: Inhibition of VEGFR2 (unknown origin) at 1 uM relative to control; values are per cent of control
[11] = target: Epidermal growth factor receptor (Homo sapiens) (UniProt P00533); assay: Inhibition of EGFR (unknown origin) at 1 uM relative to control; values are per cent of control
[12] = target: Aurora kinase A (Homo sapiens) (UniProt O14965); assay: Inhibition of AURKA (unknown origin) at 1 uM relative to control; values are per cent of control
[13] = target: Serine/threonine-protein kinase pim-1 (Homo sapiens) (UniProt P11309); assay: Inhibition of PIM1 (unknown origin) at 1 uM relative to control; values are per cent of control
[14] = target: Aurora kinase B (Homo sapiens) (UniProt Q96GD4); assay: Inhibition of AURKB (unknown origin) at 1 uM relative to control; values are per cent of control
[15] = target: Insulin-like growth factor 1 receptor (Homo sapiens) (UniProt P08069); assay: Inhibition of IGF1R (unknown origin) at 1 uM relative to control; values are per cent of control
[16] = target: Inhibitor of nuclear factor kappa-B kinase subunit alpha (Homo sapiens) (UniProt O15111); assay: Inhibition of IKK alpha (unknown origin) at 1 uM relative to control; values are per cent of control
[17] = target: Serine/threonine-protein kinase PLK3 (Homo sapiens) (UniProt Q9H4B4); assay: Inhibition of PLK3 (unknown origin) at 1 uM relative to control; values are per cent of control
[18] = target: Mitogen-activated protein kinase 3 (Homo sapiens) (UniProt P27361); assay: Inhibition of ERK1 (unknown origin) at 1 uM relative to control; values are per cent of control
[19] = target: Serine/threonine-protein kinase B-raf (Homo sapiens) (UniProt P15056); assay: Inhibition of BRAF (unknown origin) at 1 uM relative to control; values are per cent of control
[20] = target: Angiopoietin-1 receptor (Homo sapiens) (UniProt Q02763); assay: Inhibition of TIE2 (unknown origin) at 1 uM relative to control; values are per cent of control
[21] = target: Mitogen-activated protein kinase 8 (Homo sapiens) (UniProt P45983); assay: Inhibition of JNK1 (unknown origin) at 1 uM relative to control; values are per cent of control
[22] = target: Rho-associated protein kinase 2 (Homo sapiens) (UniProt O75116); assay: Inhibition of ROCK2 (unknown origin) at 1 uM relative to control; values are per cent of control
Homo sapiens [23] = organism: Homo sapiens; assay: Inhibition of CDK11 (unknown origin) at 1 uM relative to control; values are per cent of control
[24] = target: Ribosomal protein S6 kinase alpha-3 (Homo sapiens) (UniProt P51812); assay: Inhibition of RSK2 (unknown origin) at 1 uM relative to control; values are per cent of control
[25] = target: cAMP-dependent protein kinase catalytic subunit alpha (Homo sapiens) (UniProt P17612); assay: Inhibition of PKAC-a (unknown origin) at 1 uM relative to control; values are per cent of control
[26] = target: Cyclin-dependent kinase 2 (Homo sapiens) (UniProt P24941); assay: Inhibition of CDK2 (unknown origin) at 1 uM relative to control; values are per cent of control
[27] = target: Tyrosine-protein kinase JAK2 (Homo sapiens) (UniProt O60674); assay: Inhibition of JAK2 (unknown origin) at 1 uM relative to control; values are per cent of control
[28] = target: Mast/stem cell growth factor receptor Kit (Homo sapiens) (UniProt P10721); assay: Inhibition of KIT (unknown origin) at 1 uM relative to control; values are per cent of control
[29] = system: Tyrosine-protein kinase ABL1 (Homo sapiens), P00519 [E255K]; assay: Inhibition of phosphorylated breakpoint cluster region-Abelson tyrosine kinase E255K mutant (unknown origin) at 1 uM relative to control; values are per cent of control
[30] = target: Mitogen-activated protein kinase 14 (Homo sapiens) (UniProt Q16539); assay: Inhibition of P38alpha (unknown origin) at 1 uM relative to control; values are per cent of control
[31] = target: Hepatocyte growth factor receptor (Homo sapiens) (UniProt P08581); assay: Inhibition of MET (unknown origin) at 1 uM relative to control; values are per cent of control
[32] = target: Proto-oncogene tyrosine-protein kinase Src (Homo sapiens) (UniProt P12931); assay: Inhibition of SRC (unknown origin) at 1 uM relative to control; values are per cent of control
[33] = target: RAC-alpha serine/threonine-protein kinase (Homo sapiens) (UniProt P31749); assay: Inhibition of AKT1 (unknown origin) at 1 uM relative to control; values are per cent of control
[34] = target: Serine/threonine-protein kinase PLK1 (Homo sapiens) (UniProt P53350); assay: Inhibition of PLK1 (unknown origin) at 1 uM relative to control; values are per cent of control
[35] = target: Serine/threonine-protein kinase PAK 1 (Homo sapiens) (UniProt Q13153); assay: Inhibition of PAK1 (unknown origin) at 1 uM relative to control; values are per cent of control
[36] = target: Receptor-type tyrosine-protein kinase FLT3 (Homo sapiens) (UniProt P36888); assay: Inhibition of FLT3 (unknown origin) at 1 uM relative to control; values are per cent of control
Homo sapiens [37] = organism: Homo sapiens; assay: Inhibition of phosphorylated breakpoint cluster region-Abelson tyrosine kinase (unknown origin) at 1 uM relative to control; values are per cent of control
[38] = target: Glycogen synthase kinase-3 beta (Homo sapiens) (UniProt P49841); assay: Inhibition of GSK3b (unknown origin) at 1 uM relative to control; values are per cent of control
[39] = system: Tyrosine-protein kinase ABL1 (Homo sapiens), P00519 [T315I]; assay: Inhibition of breakpoint cluster region-Abelson tyrosine kinase T315I mutant (unknown origin) at 1 uM relative to control; values are per cent of control
[40] = target: Platelet-derived growth factor receptor alpha (Homo sapiens) (UniProt P16234); assay: Inhibition of PDGFRA (unknown origin) at 1 uM relative to control; values are per cent of control
[41] = target: Focal adhesion kinase 1 (Homo sapiens) (UniProt Q05397); assay: Inhibition of FAK (unknown origin) at 1 uM relative to control; values are per cent of control
[42] = target: 3-phosphoinositide-dependent protein kinase 1 (Homo sapiens) (UniProt O15530); assay: Inhibition of PDPK1 (unknown origin) at 1 uM relative to control; values are per cent of control
[43] = target: Dual specificity mitogen-activated protein kinase kinase 1 (Homo sapiens) (UniProt Q02750); assay: Inhibition of MEK1 (unknown origin) at 1 uM relative to control; values are per cent of control
[44] = target: Platelet-derived growth factor receptor beta (Homo sapiens) (UniProt P09619); assay: Inhibition of PDGFRB (unknown origin) at 1 uM relative to control; values are per cent of control

Chain of Ribosomal protein S6 kinase alpha-3 (Homo sapiens) (P51812 whole entry): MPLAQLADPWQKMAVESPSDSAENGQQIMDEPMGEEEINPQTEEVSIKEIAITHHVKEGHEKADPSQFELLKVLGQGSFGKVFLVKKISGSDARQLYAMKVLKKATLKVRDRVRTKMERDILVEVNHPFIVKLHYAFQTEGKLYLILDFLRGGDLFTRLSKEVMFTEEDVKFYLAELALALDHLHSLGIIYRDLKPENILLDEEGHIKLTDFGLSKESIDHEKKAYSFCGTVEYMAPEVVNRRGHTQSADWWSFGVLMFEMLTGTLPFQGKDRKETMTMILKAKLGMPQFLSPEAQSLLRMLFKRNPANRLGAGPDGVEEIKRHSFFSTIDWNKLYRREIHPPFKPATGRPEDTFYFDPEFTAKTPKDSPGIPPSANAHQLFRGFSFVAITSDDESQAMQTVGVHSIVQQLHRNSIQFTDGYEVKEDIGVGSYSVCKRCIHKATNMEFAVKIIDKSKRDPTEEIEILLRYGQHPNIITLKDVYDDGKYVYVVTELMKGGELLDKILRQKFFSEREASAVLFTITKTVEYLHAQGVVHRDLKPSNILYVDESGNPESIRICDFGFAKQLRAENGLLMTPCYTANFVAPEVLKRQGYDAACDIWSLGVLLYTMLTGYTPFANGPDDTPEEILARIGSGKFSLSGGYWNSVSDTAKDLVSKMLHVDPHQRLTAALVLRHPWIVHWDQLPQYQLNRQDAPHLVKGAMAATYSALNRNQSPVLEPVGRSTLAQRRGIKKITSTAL
Chain of Phosphatidylinositol 4,5-bisphosphate 3-kinase catalytic subunit alpha isoform (Homo sapiens) (P42336 whole entry, canonical isoform): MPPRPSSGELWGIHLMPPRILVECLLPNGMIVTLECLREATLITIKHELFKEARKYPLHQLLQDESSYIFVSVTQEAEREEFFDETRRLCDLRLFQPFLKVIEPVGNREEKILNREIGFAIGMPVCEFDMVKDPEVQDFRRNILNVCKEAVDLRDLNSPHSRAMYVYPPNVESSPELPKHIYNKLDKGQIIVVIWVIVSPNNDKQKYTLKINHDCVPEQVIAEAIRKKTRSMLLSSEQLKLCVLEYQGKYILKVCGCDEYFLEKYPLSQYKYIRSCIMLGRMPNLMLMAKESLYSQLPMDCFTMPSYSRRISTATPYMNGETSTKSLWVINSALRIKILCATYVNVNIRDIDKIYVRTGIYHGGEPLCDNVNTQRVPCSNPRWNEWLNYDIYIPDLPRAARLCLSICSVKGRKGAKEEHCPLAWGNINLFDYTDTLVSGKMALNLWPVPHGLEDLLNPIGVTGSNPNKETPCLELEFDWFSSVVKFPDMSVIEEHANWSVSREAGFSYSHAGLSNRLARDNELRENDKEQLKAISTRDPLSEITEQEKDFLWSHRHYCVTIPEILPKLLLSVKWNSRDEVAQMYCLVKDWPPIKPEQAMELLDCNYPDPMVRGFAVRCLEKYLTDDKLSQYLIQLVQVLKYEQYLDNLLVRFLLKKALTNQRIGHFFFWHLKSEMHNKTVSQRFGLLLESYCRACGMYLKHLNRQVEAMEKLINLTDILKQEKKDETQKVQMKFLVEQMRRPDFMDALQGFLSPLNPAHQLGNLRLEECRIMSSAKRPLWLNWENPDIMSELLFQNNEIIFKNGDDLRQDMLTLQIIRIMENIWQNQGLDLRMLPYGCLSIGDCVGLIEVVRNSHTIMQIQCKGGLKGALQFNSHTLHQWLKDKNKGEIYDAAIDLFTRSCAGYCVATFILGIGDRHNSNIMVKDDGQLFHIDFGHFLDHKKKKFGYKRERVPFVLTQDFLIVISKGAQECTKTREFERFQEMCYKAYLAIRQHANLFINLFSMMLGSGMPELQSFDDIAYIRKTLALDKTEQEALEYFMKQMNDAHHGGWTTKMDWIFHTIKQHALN
Chain of Fibroblast growth factor receptor 2 (Homo sapiens) (P21802 22-821 limits assumed): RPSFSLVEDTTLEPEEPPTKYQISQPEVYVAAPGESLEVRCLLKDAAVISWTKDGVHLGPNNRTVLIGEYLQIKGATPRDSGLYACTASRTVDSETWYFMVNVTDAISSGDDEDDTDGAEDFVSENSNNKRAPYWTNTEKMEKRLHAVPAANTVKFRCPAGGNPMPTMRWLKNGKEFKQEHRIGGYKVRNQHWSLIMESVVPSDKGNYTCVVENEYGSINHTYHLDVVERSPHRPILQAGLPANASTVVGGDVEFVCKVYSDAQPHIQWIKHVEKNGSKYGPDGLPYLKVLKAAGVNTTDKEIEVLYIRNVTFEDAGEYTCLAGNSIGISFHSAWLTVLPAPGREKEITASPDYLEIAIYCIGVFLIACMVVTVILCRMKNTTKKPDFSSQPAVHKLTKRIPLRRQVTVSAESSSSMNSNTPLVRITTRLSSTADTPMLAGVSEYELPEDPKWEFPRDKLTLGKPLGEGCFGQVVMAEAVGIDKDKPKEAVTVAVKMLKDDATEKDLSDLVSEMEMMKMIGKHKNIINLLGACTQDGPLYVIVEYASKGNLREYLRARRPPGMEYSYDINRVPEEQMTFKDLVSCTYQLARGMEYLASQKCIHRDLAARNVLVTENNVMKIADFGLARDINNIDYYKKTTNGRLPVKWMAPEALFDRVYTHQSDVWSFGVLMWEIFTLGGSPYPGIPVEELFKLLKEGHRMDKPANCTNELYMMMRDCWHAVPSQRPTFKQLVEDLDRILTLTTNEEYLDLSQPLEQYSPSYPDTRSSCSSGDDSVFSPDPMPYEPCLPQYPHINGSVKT
Chain of Glycogen synthase kinase-3 beta (Homo sapiens) (P49841 whole entry, looked up): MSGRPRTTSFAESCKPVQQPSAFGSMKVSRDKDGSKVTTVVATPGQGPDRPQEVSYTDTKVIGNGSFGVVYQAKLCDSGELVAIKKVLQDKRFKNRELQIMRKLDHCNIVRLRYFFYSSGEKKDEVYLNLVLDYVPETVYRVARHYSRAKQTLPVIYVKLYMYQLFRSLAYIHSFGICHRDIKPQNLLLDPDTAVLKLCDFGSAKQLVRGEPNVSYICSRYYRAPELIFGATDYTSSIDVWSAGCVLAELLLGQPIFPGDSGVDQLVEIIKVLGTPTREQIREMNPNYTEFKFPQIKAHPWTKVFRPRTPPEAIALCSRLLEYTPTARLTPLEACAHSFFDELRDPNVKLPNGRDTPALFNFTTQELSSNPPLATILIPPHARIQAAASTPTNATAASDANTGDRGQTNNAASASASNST
Chain of Platelet-derived growth factor receptor alpha (Homo sapiens) (P16234 whole entry): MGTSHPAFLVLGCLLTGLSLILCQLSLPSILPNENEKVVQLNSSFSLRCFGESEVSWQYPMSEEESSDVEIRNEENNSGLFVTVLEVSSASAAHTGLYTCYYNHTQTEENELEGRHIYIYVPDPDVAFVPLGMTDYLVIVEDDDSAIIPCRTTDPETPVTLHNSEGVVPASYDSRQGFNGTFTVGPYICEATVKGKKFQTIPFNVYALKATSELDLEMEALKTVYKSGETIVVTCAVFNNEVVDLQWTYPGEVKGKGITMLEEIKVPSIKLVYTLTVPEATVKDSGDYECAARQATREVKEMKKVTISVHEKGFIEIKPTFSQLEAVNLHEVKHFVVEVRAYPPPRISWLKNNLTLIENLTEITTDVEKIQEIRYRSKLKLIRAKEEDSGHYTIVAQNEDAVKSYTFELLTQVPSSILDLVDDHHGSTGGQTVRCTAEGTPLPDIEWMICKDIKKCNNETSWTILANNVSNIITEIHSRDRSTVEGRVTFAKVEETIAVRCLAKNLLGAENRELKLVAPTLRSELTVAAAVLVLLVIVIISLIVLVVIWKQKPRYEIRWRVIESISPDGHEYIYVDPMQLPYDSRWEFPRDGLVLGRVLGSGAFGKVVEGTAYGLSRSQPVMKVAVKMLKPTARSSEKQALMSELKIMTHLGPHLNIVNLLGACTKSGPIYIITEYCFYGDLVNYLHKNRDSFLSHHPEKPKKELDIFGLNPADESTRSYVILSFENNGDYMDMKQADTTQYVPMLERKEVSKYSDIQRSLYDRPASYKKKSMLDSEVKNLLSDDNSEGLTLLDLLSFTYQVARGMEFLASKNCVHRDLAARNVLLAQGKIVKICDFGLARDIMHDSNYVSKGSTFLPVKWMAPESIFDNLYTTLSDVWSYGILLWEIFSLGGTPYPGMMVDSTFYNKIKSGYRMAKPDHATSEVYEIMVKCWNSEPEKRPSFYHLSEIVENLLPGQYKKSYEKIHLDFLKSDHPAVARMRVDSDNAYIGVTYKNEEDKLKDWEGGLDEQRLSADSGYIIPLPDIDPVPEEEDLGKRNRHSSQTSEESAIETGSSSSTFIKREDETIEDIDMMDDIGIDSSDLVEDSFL
Chain of Dual specificity mitogen-activated protein kinase kinase 1 (Homo sapiens) (Q02750 whole entry): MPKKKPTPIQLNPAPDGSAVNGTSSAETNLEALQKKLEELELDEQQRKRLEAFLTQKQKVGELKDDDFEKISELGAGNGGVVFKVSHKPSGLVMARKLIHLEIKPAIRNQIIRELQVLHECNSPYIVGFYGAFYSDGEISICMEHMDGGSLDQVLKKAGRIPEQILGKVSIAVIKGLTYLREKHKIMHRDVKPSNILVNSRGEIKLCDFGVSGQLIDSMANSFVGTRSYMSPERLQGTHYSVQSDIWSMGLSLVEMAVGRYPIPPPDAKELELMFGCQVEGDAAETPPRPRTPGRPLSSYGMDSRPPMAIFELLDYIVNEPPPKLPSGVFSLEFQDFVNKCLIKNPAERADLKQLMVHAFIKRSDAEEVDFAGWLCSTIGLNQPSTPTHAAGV
Chain of Dual specificity mitogen-activated protein kinase kinase 2 (Homo sapiens) (P36507 whole entry, canonical isoform): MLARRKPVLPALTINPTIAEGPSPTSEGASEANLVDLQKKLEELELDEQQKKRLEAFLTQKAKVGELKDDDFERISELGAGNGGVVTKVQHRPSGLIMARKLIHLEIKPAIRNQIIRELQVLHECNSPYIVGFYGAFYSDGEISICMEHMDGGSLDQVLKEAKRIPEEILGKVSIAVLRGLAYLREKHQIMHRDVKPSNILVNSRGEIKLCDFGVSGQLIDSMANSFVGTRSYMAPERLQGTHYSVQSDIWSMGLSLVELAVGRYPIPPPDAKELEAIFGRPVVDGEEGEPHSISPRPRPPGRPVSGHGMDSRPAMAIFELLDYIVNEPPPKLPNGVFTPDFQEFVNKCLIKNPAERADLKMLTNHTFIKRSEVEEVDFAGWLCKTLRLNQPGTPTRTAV

IC50 (cells [1]): 410 nM
IC50 (cells [2]): 310 nM
Compound: CCc1ccccc1-c1ccc2nc(NC(=O)NCCN(C)C)sc2c1

IC50 (cells [1]): 1090 nM
IC50 (cells [2]): 210 nM
Compound: CCOc1ccccc1-c1ccc2nc(NC(=O)NCCN3CCOCC3)sc2c1

IC50 (cells [1]): 290 nM
IC50 (cells [2]): 100 nM
Compound: COc1ccccc1-c1ccc2nc(NC(=O)NCCN3CCOCC3)sc2c1
inhibition (BaF3): Dose-dependent effect

IC50 (cells [3]): > 10000 nM
IC50 (cells [1]): 4790 nM
IC50 (cells [2]): 92 nM
IC50 (K562): 170 nM
Compound: Cc1ccc(NC(=O)c2ccc(CN3CCN(C)CC3)cc2)cc1Nc1nccc(-c2cccnc2)n1 [IMATINIB]

IC50 (cells [1]): 1350 nM
IC50 (cells [2]): 180 nM
Compound: CCOc1ccccc1-c1ccc2nc(NC(=O)NCCO)sc2c1

IC50 (cells [1]): 290 nM
IC50 (cells [2]): 82 nM
Compound: COc1ccccc1-c1ccc2nc(NC(=O)NCCCO)sc2c1

IC50 (cells [1]): 870 nM
IC50 (cells [2]): 110 nM
Compound: CCOc1ccccc1-c1ccc2nc(NC(=O)NCCN3CCNCC3)sc2c1

IC50 (cells [3]): > 10000 nM
IC50 (cells [1]): 140 nM
IC50 (cells [2]): 89 nM
IC50 (K562): 120 nM
remaining at 24 h [4]: 100%
solubility [5]: 7.49 µg/mL (≈ 21.8 µM)
Compound: COc1ccccc1-c1ccc2nc(NC(=O)NCCO)sc2c1

IC50 (cells [1]): 560 nM
IC50 (cells [2]): 120 nM
Compound: CCOc1ccccc1-c1ccc2nc(NC(=O)NCCCO)sc2c1

IC50 [6]: > 100000 nM
Compound: CCNC(=O)Nc1nc2ccc(C(=O)N3CCN(C)CC3)cc2[nH]1

IC50 (cells [3]): > 10000 nM
IC50 (cells [1]): 78 nM
IC50 (cells [2]): 46 nM
IC50 (K562): 420 nM
remaining at 24 h [4]: 99.7%
solubility [5]: 2240 µg/mL (≈ 5260 µM)
Compound: COc1ccccc1-c1ccc2nc(NC(=O)NCCN3CCN(C)CC3)sc2c1

residual activity [7]: 100%
residual activity [8]: 100%
residual activity [9]: 100%
residual activity [10]: 98%
residual activity [11]: 100%
residual activity [12]: 100%
residual activity [13]: 100%
residual activity [14]: 100%
residual activity [15]: 100%
residual activity [16]: 100%
IC50 (cells [1]): 2140 nM
IC50 (cells [2]): 3570 nM
residual activity [17]: 87%
residual activity [18]: 100%
residual activity [19]: 100%
residual activity [20]: 100%
residual activity [21]: 100%
residual activity [22]: 100%
residual activity (Homo sapiens [23]): 100%
IC50 [6]: 0.11 nM
residual activity [24]: 58%
residual activity [25]: 100%
residual activity [26]: 100%
residual activity [27]: 100%
residual activity [28]: 79%
residual activity [29]: 4.5%
residual activity [30]: 100%
remaining at 24 h [4]: 100%
residual activity [31]: 100%
residual activity [32]: 72%
residual activity [33]: 67%
residual activity [34]: 100%
solubility [5]: 0.0227 µg/mL (≈ 0.0693 µM)
residual activity [35]: 93%
residual activity [36]: 94%
residual activity (Homo sapiens [37]): 5%
residual activity [38]: 100%
residual activity [39]: 4.5%
residual activity [40]: 79%
residual activity [41]: 100%
residual activity [42]: 67%
residual activity [43]: 100%
residual activity [44]: 16%
Compound: CCNC(=O)Nc1nc2ccc(-c3ccccc3OC)cc2s1

Compound: COC(=O)Nc1nc2ccc(C(=O)c3cccs3)cc2[nH]1 [NOCODAZOLE]
IC50 [6]: 640 nM

IC50 (cells [1]): 1440 nM
IC50 (cells [2]): 280 nM
Compound: CCc1ccccc1-c1ccc2nc(NC(=O)NCCN3CCOCC3)sc2c1

IC50 [6]: > 100000 nM
Compound: CCNC(=O)Nc1nc2ccc(C(=O)Nc3ccncc3)cc2[nH]1
